Three compounds from ChEMBL document CHEMBL4052832, “Selective Inhibitors of Human Neuraminidase 3” (J Med Chem, 2018) can be followed below.

As usually defined, the Ki is a dissociation constant, usually derived from enzyme kinetics or from competition with a known ligand. A high value points to lower affinity. The term inhibition denotes the percentage by which the read-out fell short of the control. One may read the IC50 as the concentration needed to halve the response being measured. A higher IC50 goes with weaker potency in that assay. What is called Papp A→B is the apparent permeability from the apical to the basolateral side of a cell layer. The term logD denotes the decadic logarithm of the distribution of all forms, ionised or not, between an organic phase and buffer at a given pH. As usually defined, the Papp B→A is the apparent permeability from the basolateral to the apical side of a cell layer. The term efflux ratio denotes a quotient of directional permeabilities that is used to spot active efflux. By half-life is commonly meant the time needed for the level to fall by half in the phase considered. A lower half-life goes with rapid decline.

In brackets after ≈: the same amount, converted by molar mass. Activity calls are given as the source filed them.

For series [1], the target named is T1, Sialidase-4 (Homo sapiens, UniProt Q8WWR8).
T1 sequence (Q8WWR8 whole entry): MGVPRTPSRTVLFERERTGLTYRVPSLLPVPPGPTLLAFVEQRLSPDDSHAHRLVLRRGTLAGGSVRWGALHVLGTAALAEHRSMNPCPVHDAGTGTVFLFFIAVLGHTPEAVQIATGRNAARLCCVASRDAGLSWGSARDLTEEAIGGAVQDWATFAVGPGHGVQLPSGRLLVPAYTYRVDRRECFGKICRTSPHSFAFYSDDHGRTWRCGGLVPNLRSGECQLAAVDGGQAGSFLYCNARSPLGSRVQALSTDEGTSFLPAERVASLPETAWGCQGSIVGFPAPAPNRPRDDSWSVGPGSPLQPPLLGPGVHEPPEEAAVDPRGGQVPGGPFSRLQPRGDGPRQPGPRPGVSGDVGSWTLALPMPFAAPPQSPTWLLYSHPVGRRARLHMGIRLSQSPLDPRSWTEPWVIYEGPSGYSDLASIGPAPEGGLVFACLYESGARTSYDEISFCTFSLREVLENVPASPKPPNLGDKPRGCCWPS
The series can be described thus: Inhibition of human N-terminal MBP-fused NEU4 expressed in Escherichia coli using 4MU-NANA as substrate preincubated for 15 mins followed by substrate addition measured every minute for 30 mins by fluorescence based assay.

For series [2], the target named is Sialidase-1 (Mus musculus) (UniProt O35657). The series can be described thus: Inhibition of NEU1 in C57BL6 mouse brain homogenate using 4MU-NANA as substrate at 150 uM after 30 mins. A digest of the protocol: (§1)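 Brains from 12-week-old WT, neu1−/−, neu3−/− or neu3−/−neu4−/− mice, snap-frozen and homogenized in water; protein by Bradford. Acidic neuraminidase assayed at pH 4.6 using homogenate equal to 300 μg protein, inhibitor 0–150 μM and 200 μM 4MU-NANA, 37 °C for 30 min. Stopped with 0.4 M glycine pH 10.5. Activity relative to no-inhibitor, mean ± SD of 6–12 experiments.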

The target of series [3] is T2, Sialidase-3 (Homo sapiens, UniProt Q9UQ49).
T2 sequence (Q9UQ49 whole entry): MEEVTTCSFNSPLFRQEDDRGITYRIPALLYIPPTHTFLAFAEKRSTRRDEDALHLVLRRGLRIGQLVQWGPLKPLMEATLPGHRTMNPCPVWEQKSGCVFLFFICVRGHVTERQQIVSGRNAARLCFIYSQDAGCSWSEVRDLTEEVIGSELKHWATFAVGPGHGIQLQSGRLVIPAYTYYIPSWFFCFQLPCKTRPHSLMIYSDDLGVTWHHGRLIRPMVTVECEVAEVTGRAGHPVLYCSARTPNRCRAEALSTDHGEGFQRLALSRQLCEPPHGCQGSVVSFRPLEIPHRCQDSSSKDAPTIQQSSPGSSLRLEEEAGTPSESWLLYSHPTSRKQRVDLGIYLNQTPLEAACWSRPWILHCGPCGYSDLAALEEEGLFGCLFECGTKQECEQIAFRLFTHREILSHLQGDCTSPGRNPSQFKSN
Kind of series: Inhibition of human N-terminal MBP-fused NEU3 expressed in Escherichia coli using 4MU-NANA as substrate preincubated for 15 mins followed by substrate addition measured after 30 mins by fluorescence based assay.

Series [4] has as its target T3, Sialidase-1 (Homo sapiens, UniProt Q99519). The series can be described thus: Inhibition of human CathA-IRES-6His-tagged NEU1 expressed in HEK293T cells using 4MU-NANA as substrate preincubated for 15 mins followed by substrate addition measured after 30 mins by fluorescence based assay. In kind it is cell-based, HEK-293T.
Series [5] has as its target T1, Sialidase-4. The series can be described thus: Inhibition of human N-terminal MBP-fused NEU4 expressed in Escherichia coli using GM3 as substrate preincubated for 15 mins followed by substrate addition measured after 30 mins by fluorescence based assay.
The target in series [6] is Sialidase NEU1/NEU4 (Mus musculus) (UniProt O35657+Q8BZL1). The series can be described thus: Inhibition of NEU1/NEU4 in NEU3 knockout C57BL6 mouse brain homogenate up to 150 uM using 4MU-NANA as substrate after 30 mins relative to control. The essentials: as §1
Series [7] has as its target Sialidase-1 (Mus musculus) (UniProt O35657). The series can be described thus: Inhibition of NEU1 in C57BL6 mouse brain homogenate assessed as residual activity at 50 uM using 4MU-NANA as substrate after 30 mins relative to control. The essentials: as §1
The target in series [8] is T4, Sialidase NEU3/NEU4 (Mus musculus) (UniProt Q9JMH7+Q8BZL1). The series can be described thus: Inhibition of NEU3/NEU4 in NEU1 knockout C57BL6 mouse brain homogenate using 4MU-NANA as substrate after 30 mins. The essentials: as §1
Series [9] addresses T2, Sialidase-3. The series can be described thus: Inhibition of human N-terminal MBP-fused NEU3 expressed in Escherichia coli using GM3 as substrate preincubated for 15 mins followed by substrate addition measured after 30 mins by fluorescence based assay. A digest of the protocol: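 GM3 hydrolysis in 0.1 M sodium acetate pH 4.5. Serially diluted inhibitors preincubated with enzyme 15 min at 0 °C, then GM3 added to 500 μM for 30 min at 37 °C. Quenched with fresh 0.2 M sodium borate pH 10.2, then malononitrile added to form a fluorescent adduct with freed sialic acid; ex 357/em 434 nm.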

Series [10] is described as follows: Inhibition in C57BL6 mouse brain homogenate at 10 uM using 4MU-NANA as substrate after 30 mins relative to control.
The target in series [11] is T3, Sialidase-1. The series can be described thus: Inhibition of human CathA-IRES-6His-tagged NEU1 expressed in HEK293T cells using 4MU-NANA as substrate preincubated for 15 mins followed by substrate addition measured every minute for 30 mins by fluorescence based assay. In kind it is cell-based. Particulars: hek-293t. A digest of the protocol:
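Ki determination. Enzyme preincubated with serially diluted inhibitor 15 min at 0 °C, then serial 4MU-NANA concentrations added.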

Series [12] deals with Sialidase-1 (Mus musculus) (UniProt O35657). The series can be described thus: Inhibition of NEU1 in NEU3/NEU4 double knockout C57BL6 mouse brain homogenate up to 150 uM using 4MU-NANA as substrate after 30 mins. A digest of the protocol:
as §1

Series [13] deals with T2, Sialidase-3. Kind of series: Inhibition of human N-terminal MBP-fused NEU3 expressed in Escherichia coli using 4MU-NANA as substrate preincubated for 15 mins followed by substrate addition measured every minute for 30 mins by fluorescence based assay.
Series [14] addresses T1, Sialidase-4. Kind of series: Inhibition of human N-terminal MBP-fused NEU4 expressed in Escherichia coli using 4MU-NANA as substrate preincubated for 15 mins followed by substrate addition measured after 30 mins by fluorescence based assay.
Series [15] in a line: Apparent permeability from apical side to basolateral side in human Caco2 cells at 62.5 uM after 30 mins by LC-MS analysis. Format: ADME, cell-based. Particulars: Caco-2. The essentials: (§2)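 Caco-2 monolayer permeation run in triplicate in the apical-to-basolateral and basolateral-to-apical directions. Compound at 62.5 μM in the donor chamber with 0.6% DMSO. Samples taken at 30 min for LC-MS. Papp = (dQ/dt)/(A × c0). Efflux ratio is Papp b→a over Papp a→b.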

Series [16] is described as follows: Octanol-water partition coefficient, log D of compound at pH 7.4 at 10 uM after 2 hrs by LC-MS based shake flask analysis. Format: physicochemical. A digest of the protocol:
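Shake-flask log D at pH 7.4. Octanol and 0.1 M Tris-HCl pH 7.4, mutually saturated. Compound at 10 μM in buffer with 0.1% DMSO, at two octanol:buffer ratios, each in triplicate.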

The nature of series [17]: Kinetic solubility of compound in Prisma HT 6.5 buffer at pH 7.4 at 10 mM incubated in supersonic bath for 30 mins measured after 24 hrs by LC-MS analysis. Format: physicochemical. Particulars: pH 6.5, in the assay text read “at pH 6.5” for “at pH 7.4”, read-out: Kinetic_solubility. A digest of the protocol: (§3)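 Kinetic solubility. 10 mM DMSO stock diluted 1:100 into 0.1 M Tris-HCl pH 7.4, Prisma HT buffer, or 0.9% NaCl in water (final 1% DMSO). Sonicated 30 min at 25 °C, equilibrated 24 h at 25 °C, filtered (0.2 μm), diluted in MeOH and analysed by LC-MS. Single measurements.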

Series [18] can be described thus: Apparent permeability from basolateral side to apical side in human Caco2 cells at 62.5 uM after 30 mins by LC-MS analysis. In kind it is ADME, cell-based. The note with it: Caco-2. The essentials:
as §2
A general note: Passage across Caco-2 layers is used to estimate intestinal permeability.

Series [19] in a line: Kinetic solubility of compound in Tris-HCl buffer at pH 7.4 at 10 mM incubated in supersonic bath for 30 mins measured after 24 hrs by LC-MS analysis. Particulars: Tris-HCl buffer, pH 7.4; read-out: Kinetic_solubility. Format: physicochemical. The essentials: as §3
Series [20] can be described thus: Efflux ratio of apparent permeability from basolateral to apical side over apical to basolateral side of human Caco2 cells at 62.5 uM after 30 mins by LC-MS analysis. In kind it is ADME, cell-based. The note with it: Caco-2. The essentials: as §2
Series [21] is described as follows: Kinetic solubility of compound in 0.9% NaCl at 10 mM incubated in supersonic bath for 30 mins measured after 24 hrs by LC-MS analysis. Format: physicochemical. The note with it: read-out: Kinetic_solubility. A digest of the protocol:
as §3

Series [22] in a line: Half life in human liver microsomes at 20 uM by LC-MS analysis. Format: ADME, microsome. In general terms: Liver microsomes are a subcellular fraction often used to study metabolism.
Series [23] deals with Sialidase-1 (Mus musculus) (UniProt O35657). The series can be described thus: Inhibition of NEU1 in C57BL6 mouse brain homogenate assessed as residual activity at 10 uM using 4MU-NANA as substrate after 30 mins relative to control. The essentials: as §1
The target of series [24] is T4, Sialidase NEU3/NEU4 (Mus musculus). Kind of series: Inhibition of NEU3/NEU4 in NEU1 knockout C57BL6 mouse brain homogenate assessed as residual activity using 4MU-NANA as substrate after 30 mins relative to control. A digest of the protocol: as §1

T4 sequence (Q8BZL1 whole entry, looked up, the tested form may be a part): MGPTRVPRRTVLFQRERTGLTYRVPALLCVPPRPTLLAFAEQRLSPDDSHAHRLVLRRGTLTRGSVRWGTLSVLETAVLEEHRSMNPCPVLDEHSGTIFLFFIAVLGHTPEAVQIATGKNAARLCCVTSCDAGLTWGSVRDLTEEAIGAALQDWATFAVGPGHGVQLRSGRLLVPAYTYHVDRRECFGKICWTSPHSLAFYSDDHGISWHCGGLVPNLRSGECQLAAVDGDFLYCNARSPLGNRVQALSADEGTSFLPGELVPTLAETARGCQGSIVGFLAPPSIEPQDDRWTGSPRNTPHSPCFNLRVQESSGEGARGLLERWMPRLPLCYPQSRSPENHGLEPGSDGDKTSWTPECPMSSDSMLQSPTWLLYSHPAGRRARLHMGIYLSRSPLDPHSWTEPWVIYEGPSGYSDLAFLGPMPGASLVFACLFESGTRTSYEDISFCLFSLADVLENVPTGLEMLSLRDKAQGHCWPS
T4 sequence (Q9JMH7 whole entry, looked up, the tested form may be a part): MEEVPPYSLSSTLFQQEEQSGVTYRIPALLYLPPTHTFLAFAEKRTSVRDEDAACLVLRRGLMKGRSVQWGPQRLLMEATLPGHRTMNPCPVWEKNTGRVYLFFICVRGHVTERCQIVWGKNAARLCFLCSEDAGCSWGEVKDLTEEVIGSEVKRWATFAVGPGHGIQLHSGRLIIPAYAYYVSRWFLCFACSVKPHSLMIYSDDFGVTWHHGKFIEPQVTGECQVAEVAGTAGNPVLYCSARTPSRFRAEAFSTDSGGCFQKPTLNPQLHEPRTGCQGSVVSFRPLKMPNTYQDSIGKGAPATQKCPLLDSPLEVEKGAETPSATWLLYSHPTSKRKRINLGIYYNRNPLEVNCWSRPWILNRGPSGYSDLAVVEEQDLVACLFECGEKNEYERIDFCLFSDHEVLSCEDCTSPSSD

On to `CC(=O)N[C@H]1[C@H]([C@H](O)[C@H](O)Cn2cc(-c3ccc(-c4ccccc4)cc3)nn2)OC(C(=O)O)=C[C@@H]1O`, for which the figures for the Ki on Sialidase-4 [1], at Sialidase-1 [11] and at Sialidase-3 [13] were 0.26 µM, “Not Active” and 0.28 µM, respectively. The inhibition result in series [2] and in series [12] was “inactive” in each case. Also, the IC50 on Sialidase-3 [3] is 0.7 µM; on Sialidase-1 [4] it was greater than 500 µM; on Sialidase-4 [5], 3.7 µM; against Sialidase-3 [9] it was 12 µM; against Sialidase-4 [14], 0.52 µM. Also, the inhibition in series [6] was 20%; in series [10] it was less than 70%. Besides, in series [7], the Activity was determined as 60%. Moreover, the inhibition entry in series [8] was “Active”.
On to `CCCCOC(=O)C1=C[C@H](O)[C@@H](NC(C)=O)[C@H]([C@H](O)[C@H](O)Cn2cc(-c3ccc(-c4ccccc4)cc3)nn2)O1`, for which the Papp A→B at 0.5 h, 62.5 µM in series [15] was found to be 0.32 ×10⁻⁶ cm/s. In [16], the logD at 2 h, 10 µM turned out to be 3.8. In addition, the solubility kinetic at 24 h, 10000 µM in series [17] is 3.2 µg/mL (≈ 5.81 µM); in series [19], 3.9 µg/mL (≈ 7.08 µM); in [21], 5 µg/mL (≈ 9.08 µM). Further, the Papp B→A at 0.5 h, 62.5 µM in series [18] was 2.2 ×10⁻⁶ cm/s. Moreover, the efflux ratio at 0.5 h, 62.5 µM in series [20] was determined as 6.7. Besides, in series [22], the half-life at 20 µM is greater than 1.5 h.
On to `CC(=O)N[C@H]1[C@H]([C@H](O)[C@H](O)Cn2cc(-c3ccc(-c4ccccc4)cc3)nn2)OC(C(=O)O)=C[C@@H]1NC(=N)N`, for which the IC50 on Sialidase-3 [3] was 0.58 µM; at Sialidase-1 [4], greater than 500 µM; at Sialidase-3 [9] it was 3.8 µM. This compound also registered a logD at 2 h, 10 µM in series [16] of 1.2. Besides, the Activity was 85% in series [23] and 60% in series [24]. Also, the figures for the Ki result at Sialidase-1 [11] and on Sialidase-3 [13] were “Not Active” and 0.32 µM, respectively. Moreover, the inhibition entry in [12] is “inactive”.
